Assay [1] addresses T1, Muscarinic acetylcholine receptor M2 (Rattus norvegicus) (UniProt P10980).
T1 sequence (whole entry): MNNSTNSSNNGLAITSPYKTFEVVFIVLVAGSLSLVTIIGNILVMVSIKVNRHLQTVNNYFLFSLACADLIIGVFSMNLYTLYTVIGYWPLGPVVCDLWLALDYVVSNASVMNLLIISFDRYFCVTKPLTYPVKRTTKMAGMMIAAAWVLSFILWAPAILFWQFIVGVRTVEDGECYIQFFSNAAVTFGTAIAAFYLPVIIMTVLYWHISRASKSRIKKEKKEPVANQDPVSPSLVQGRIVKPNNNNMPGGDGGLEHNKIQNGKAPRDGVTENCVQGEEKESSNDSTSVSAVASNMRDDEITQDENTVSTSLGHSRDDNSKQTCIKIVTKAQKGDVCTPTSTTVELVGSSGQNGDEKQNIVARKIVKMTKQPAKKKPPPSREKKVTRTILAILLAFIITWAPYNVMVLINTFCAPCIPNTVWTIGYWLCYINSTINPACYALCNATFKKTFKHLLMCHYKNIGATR
Put plainly: (§1) Binding affinity was measured as selectivity for sigma 1 site over muscarinic (M2) receptor at 10 uM in rat using [3H]QN as radioligand. In short, it runs like this: (§2)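 Muscarinic binding, M1 in rat cortex with [3H]pirenzepine 0.5 nM and M2 in rat heart with [3H]QNB 0.05 nM.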

The target in assay [2] is Opioid receptor (Rattus norvegicus) (UniProt P33533+P34975+P33535). Put plainly: Binding affinity was measured as selectivity for sigma-1 site over opioid receptor in rat using [3H]naloxone as radioligand at 10 uM.
Opioid receptor (Rattus norvegicus), sequence (P33533 whole entry, looked up): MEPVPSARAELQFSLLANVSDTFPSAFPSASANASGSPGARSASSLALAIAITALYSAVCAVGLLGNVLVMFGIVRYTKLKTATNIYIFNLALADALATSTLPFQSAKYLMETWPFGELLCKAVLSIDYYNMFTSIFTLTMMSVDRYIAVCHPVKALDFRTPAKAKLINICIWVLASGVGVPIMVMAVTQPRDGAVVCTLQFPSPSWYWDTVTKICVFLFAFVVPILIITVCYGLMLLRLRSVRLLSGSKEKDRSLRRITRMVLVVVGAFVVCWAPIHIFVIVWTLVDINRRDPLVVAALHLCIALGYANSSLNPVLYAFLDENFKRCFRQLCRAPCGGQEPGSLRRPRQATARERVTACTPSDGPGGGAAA
Opioid receptor (Rattus norvegicus), sequence (P33535 whole entry, looked up): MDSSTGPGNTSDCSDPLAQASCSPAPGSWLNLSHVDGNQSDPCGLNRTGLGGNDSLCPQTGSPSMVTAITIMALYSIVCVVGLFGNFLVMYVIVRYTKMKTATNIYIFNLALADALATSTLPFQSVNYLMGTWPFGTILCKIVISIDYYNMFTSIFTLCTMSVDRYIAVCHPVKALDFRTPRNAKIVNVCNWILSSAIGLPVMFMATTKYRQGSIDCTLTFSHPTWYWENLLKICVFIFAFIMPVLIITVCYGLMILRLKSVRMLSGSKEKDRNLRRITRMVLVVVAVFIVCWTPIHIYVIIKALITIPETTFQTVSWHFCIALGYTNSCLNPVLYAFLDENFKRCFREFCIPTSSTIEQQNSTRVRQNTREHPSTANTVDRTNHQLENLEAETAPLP
Opioid receptor (Rattus norvegicus), sequence (P34975 whole entry, looked up): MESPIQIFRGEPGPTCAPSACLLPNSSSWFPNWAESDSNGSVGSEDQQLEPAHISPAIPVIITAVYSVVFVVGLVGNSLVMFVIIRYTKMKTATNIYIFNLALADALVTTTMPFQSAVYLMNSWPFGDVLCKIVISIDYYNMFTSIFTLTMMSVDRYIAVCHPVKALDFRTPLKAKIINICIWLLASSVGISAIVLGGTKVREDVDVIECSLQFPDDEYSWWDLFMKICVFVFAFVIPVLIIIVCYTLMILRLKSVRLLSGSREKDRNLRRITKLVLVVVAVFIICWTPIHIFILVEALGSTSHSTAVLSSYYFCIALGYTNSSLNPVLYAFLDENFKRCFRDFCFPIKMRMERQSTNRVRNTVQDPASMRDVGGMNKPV
In assay [3] the target is Sigma 2 receptor. Description: The compound was evaluated for affinity at sigma-2 site by inhibition of [3H]1,3-di(2-tolyl)guanidine (DTG) binding in guinea pig brain. The arrangement: species or system Cavia porcellus. In short, it runs like this:
(§3)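 Final [3H]DTG 4 nM with varied test concentrations. Incubation 25 °C for 90 min. PEI-soaked GF/B filtration, scintillation counting. Ki from EBDA/LIGAND, at least three determinations in triplicate.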

Assay [4] addresses T2, Muscarinic acetylcholine receptor M1 (Rattus norvegicus, UniProt P08482).
T2 sequence (P08482 whole entry): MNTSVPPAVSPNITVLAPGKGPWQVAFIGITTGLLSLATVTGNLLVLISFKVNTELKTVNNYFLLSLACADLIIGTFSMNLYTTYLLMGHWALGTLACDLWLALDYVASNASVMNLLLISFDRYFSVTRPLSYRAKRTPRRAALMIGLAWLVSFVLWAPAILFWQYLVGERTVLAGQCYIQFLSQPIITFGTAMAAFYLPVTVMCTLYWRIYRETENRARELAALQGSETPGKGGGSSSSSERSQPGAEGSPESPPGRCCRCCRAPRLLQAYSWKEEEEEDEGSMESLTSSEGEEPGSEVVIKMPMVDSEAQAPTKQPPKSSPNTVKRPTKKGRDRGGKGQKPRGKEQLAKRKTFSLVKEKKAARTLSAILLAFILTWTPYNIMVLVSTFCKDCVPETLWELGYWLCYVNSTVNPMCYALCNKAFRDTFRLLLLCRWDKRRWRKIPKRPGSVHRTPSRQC
Put plainly: Binding affinity was measured as selectivity for sigma-1 site over muscarinic (M1) receptor in rat using [3H]pirenzepine as radioligand.

The target in assay [5] is T3, Glutamate NMDA receptor (Rattus norvegicus) (UniProt P35439+Q00959+Q00960+Q00961+Q62645+Q8VHN2+Q9R1M7). Put plainly: Binding affinity was measured as selectivity for sigma-1 site over phencyclidine (PCP) receptor in rat using [3H]TCP as radioligand at 10 uM.
Assay [6] is described as follows: Binding affinity for sigma-1 site over dopamine receptor D1 in rat using [3H]SCH-23390 as radioligand.
Assay [7] is described as follows: Binding affinity for sigma-1 site over dopamine (D2) receptor in rat using [3H]spiperone as radioligand.
In assay [8] the target is T3, Glutamate NMDA receptor (Rattus norvegicus). Description: Binding affinity was measured as selectivity for sigma-1 site over N-methyl-D-aspartate (NMDA) receptor in rat using [3H]CGS-19,755 as radioligand at 10 uM.
For assay [9], the target named is T4, Muscarinic acetylcholine receptor M2 (Rattus norvegicus, UniProt P10980).
T4 sequence (P10980 whole entry): T1 sequence (whole entry)
Put plainly: Binding affinity was measured against muscarinic (M2) receptor at 10 uM in rat using [3H]QN as radioligand.

Assay [10] addresses T3, Glutamate NMDA receptor (Rattus norvegicus). Put plainly: Binding affinity was measured against N-methyl-D-aspartate (NMDA) receptor in rat using [3H]CGS-19,755 as radioligand at 10 uM.
Assay [11] has as its target T5, Opioid receptor (Rattus norvegicus, UniProt P33533+P34975+P33535). Put plainly: Binding affinity was measured against opioid receptor in rat using [3H]naloxone as radioligand.
Assay [12] deals with T2, Muscarinic acetylcholine receptor M1. Put plainly: Binding affinity was measured against muscarinic (M1) receptor in rat using [3H]pirenzepine as radioligand.
Assay [13] concerns the target Glutamate NMDA receptor. Put plainly: Binding affinity was measured against phencyclidine (PCP) receptor in rat using [3H]TCP as radioligand.
Assay [14] has as its target T6, D(2) dopamine receptor (Rattus norvegicus, UniProt P61169). Description: Binding affinity was measured against dopamine (D2) receptor in rat using [3H]spiperone as radioligand.
The target of assay [15] is T7, D(1A) dopamine receptor (Rattus norvegicus, UniProt P18901). Description: Binding affinity was measured against dopamine receptor D1 in rat using [3H]SCH-23390 as radioligand.
T7 sequence (P18901 whole entry): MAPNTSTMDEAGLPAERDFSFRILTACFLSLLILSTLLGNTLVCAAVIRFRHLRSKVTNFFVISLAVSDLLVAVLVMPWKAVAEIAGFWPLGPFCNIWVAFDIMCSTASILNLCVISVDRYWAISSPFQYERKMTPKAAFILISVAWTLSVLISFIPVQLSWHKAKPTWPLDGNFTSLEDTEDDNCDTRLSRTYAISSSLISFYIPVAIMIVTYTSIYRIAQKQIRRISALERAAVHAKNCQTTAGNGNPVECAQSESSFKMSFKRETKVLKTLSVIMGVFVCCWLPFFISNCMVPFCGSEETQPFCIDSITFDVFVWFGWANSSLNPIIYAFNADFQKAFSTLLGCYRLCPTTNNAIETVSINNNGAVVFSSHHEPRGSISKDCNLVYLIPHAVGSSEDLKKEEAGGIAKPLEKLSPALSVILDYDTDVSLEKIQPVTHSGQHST
Assay [16] has as its target T6, D(2) dopamine receptor. Description: Iodo derivative shows a potent sigma binding ligand, had some affinity for D2 site in rat.
For assay [17], the target named is T6, D(2) dopamine receptor. Description: The nitro derivative RLH-033 shows significant selectivity for the [3H]-(=)-PENT site over dopamine 2 in rat using [3H]SCH-23390 as radioligand.
The target of assay [18] is T4, Muscarinic acetylcholine receptor M2. The assay is described as §1. A digest of the protocol: as §2
Assay [19] has as its target T2, Muscarinic acetylcholine receptor M1. Put plainly: The nitro derivative RLH-033 shows significant selectivity for the [3H]-(=)-PENT site over muscarinic 1 in rat using [3H]pirenzepine as radioligand.
The target in assay [20] is T7, D(1A) dopamine receptor. Put plainly: The nitro derivative RLH-033 shows significant selectivity for the [3H]-(=)-PENT site over […] in rat using [3H]SCH-23390 as radioligand.
The target of assay [21] is T4, Muscarinic acetylcholine receptor M2. Put plainly: The nitro derivative RLH-033 shows significant selectivity for the [3H]-(=)-PENT site over muscarinic 2 in rat using [3H]QN as radioligand.
In assay [22] the target is Glutamate NMDA receptor. Description: Binding affinity was measured as selectivity for sigma-1 site over phencyclidine (PCP) receptor in rat using [3H]TCP as radioligand.
In assay [23] the target is T5, Opioid receptor. Description: Binding affinity was measured as selectivity for sigma-1 site over opioid receptor in rat using [3H]naloxone as radioligand.
In assay [24] the target is T2, Muscarinic acetylcholine receptor M1. Put plainly: Binding affinity was measured as selectivity for sigma-1 site over muscarinic (M1) receptor in rat.
Assay [25] has as its target T3, Glutamate NMDA receptor (Rattus norvegicus). Put plainly: Binding affinity was measured against phencyclidine (PCP) receptor in rat using [3H]-TCP as radioligand at 10 uM.
Assay [26] has as its target Sigma 2 receptor. Description: Affinity at sigma-2 site by inhibition of [3H]1,3-di(2-tolyl)guanidine (DTG) binding in guinea pig brain. On the set-up: species or system Cavia porcellus. A digest of the protocol: as §3

T6 sequence (P61169 whole entry): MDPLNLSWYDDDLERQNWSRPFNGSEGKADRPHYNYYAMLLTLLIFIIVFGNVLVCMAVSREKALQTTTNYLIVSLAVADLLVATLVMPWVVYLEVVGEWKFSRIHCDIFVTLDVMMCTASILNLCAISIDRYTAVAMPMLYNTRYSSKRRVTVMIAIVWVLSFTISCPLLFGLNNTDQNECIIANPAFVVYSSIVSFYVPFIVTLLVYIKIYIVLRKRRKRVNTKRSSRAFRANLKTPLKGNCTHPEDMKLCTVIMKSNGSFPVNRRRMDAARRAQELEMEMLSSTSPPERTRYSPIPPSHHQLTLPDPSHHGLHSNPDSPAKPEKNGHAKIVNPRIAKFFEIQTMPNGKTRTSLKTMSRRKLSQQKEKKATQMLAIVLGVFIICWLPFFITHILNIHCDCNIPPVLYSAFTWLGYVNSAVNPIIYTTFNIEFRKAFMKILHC

For the compound `O=C(OCCN1CCC(c2ccccc2)CC1)C1(c2ccccc2)CCCC1`, the inhibition stood at 20% in [1], 63% in assay [2], 8% in [5] and 15% in assay [8]. In addition, the inhibition constant (Ki) in assay [3] is 0.0523 µM; in [4], 0.17 µM; in [6], 4.9 µM; in assay [7] it was 1.1 µM.

Take `O=C(OCCN1CCN(c2ccccc2)CC1)C1(c2ccc(Cl)cc2)CCCC1`: the affinity in assay [3], expressed as Ki, was 0.763 µM.

In turn, `O=C(OCCN1CCC(c2ccccc2)CC1)C1(c2ccc(Cl)cc2)CCCC1` came in with a Ki in assay [3] of 0.0239 µM.

Take `O=C(OCCN1CCN(c2ccccc2)CC1)C1(c2ccc([N+](=O)[O-])cc2)CCCC1`: the inhibition is 25% in assay [2], 10% in assay [5] and 19% in [8]. Moreover, the Ki in [3] was 0.0303 µM; in assay [6] it was 1 µM; in assay [7], 0.5 µM.

Turning to `COc1ccc(C2(C(=O)OCCCN3CCC(c4ccccc4)CC3)CCCC2)cc1`, the Ki in assay [3] came to 0.00171 µM; in assay [6], 6 µM; in [7] it was 1 µM.

In the case of `COc1ccc2c(c1)[C@]13CCCC[C@@H]1[C@H](C2)N(C)CC3` [DEXTROMETHORPHAN], in assay [9], the Ki is > 10 µM. The compound also had an inhibition in assay [10] of 2%.

Regarding `CC(C)=CCN1CC[C@]2(C)c3cc(O)ccc3C[C@H]1[C@H]2C` (single isomer, unassigned) [(+)-PENTAZOCINE], the Ki is 0.651 µM in assay [11]; 0.525 µM in assay [9]; 0.225 µM in [12]; 4.19 µM in assay [13]; > 5 µM in [14]; > 5 µM in assay [15].

`O=C(OCCN1CCC(c2ccccc2)CC1)C1(c2ccc(I)cc2)CCCC1`: the inhibitory constant (Ki) is 0.055 µM in [16], 0.052 µM in assay [3] and > 1 µM in [6]. In addition, the inhibition in assay [2] worked out at 25%; in assay [5], 8%.

`O=C(OCCN1CCC(c2ccccc2)CC1)C1(c2ccc([N+](=O)[O-])cc2)CCCC1`: the Ki in assay [17] was > 7 µM; in assay [18], 1.71 µM; in assay [19] it was > 17.6 µM; in assay [3] it was 0.00393 µM; in assay [4], 0.88 µM; in [20], > 58 µM. Besides, the Ki is 2.9 µM in [6], 0.35 µM in assay [7] and > 34.2 µM in assay [21]. For the same compound, the inhibition in assay [2] was determined as 42%; in [5], 7%; in assay [8], 12%.

`O=C(OCCCN1CCC(c2ccccc2)CC1)C1(c2ccc([N+](=O)[O-])cc2)CCCC1` yielded a Ki in assay [3] of 0.00088 µM.

For `N#Cc1ccc(C2(C(=O)OCCN3CCC(c4ccccc4)CC3)CCCC2)cc1`, the Ki is 0.0268 µM in assay [3], > 1 µM in assay [6] and 0.195 µM in assay [7].

On to `O=C(OCCCN1CCC(c2ccccc2)CC1)C1(c2ccc(Cl)cc2)CCCC1`, for which, in assay [3], the Ki turned out to be 0.00441 µM.

In the case of `COc1ccc(C2(C(=O)OCCN3CCC(c4ccccc4)CC3)CCCC2)cc1`, the Ki in assay [3] turned out to be 0.0318 µM.

Regarding `Cc1ccccc1NC(=N)Nc1ccccc1C`, the inhibition constant (Ki) was 6.69 µM in assay [22]; 3.95 µM in assay [23]; 2.96 µM in assay [18]; 0.744 µM in assay [24]; > 5 µM in assay [6]; > 5 µM in assay [7]. The inhibition in assay [8] turned out to be 0%.

As to `O=C(OCCCN1CCC(c2ccccc2)CC1)C1(c2ccc(I)cc2)CCCC1`, the inhibition constant Ki in [3] turned out to be 0.00649 µM.

For `O=C(OCCCCCCN1CCC(c2ccccc2)CC1)C1(c2ccccc2)CCCC1`, the Ki in [3] was 0.00188 µM.

For the compound `O=C(OCCCCN1CCC(c2ccccc2)CC1)C1(c2ccccc2)CCCC1`, the Ki is 0.00069 µM in assay [3], 3.1 µM in assay [6] and 0.47 µM in [7].

`CCN(CC)CCOC(=O)C1(c2ccccc2)CCCC1`: the inhibition in assay [25] was 11%; in assay [10], 19%. Also, the Ki was 0.658 µM in assay [26], > 0.5 µM in assay [14] and > 1 µM in assay [15].

For `O=C(OCCCCCN1CCC(c2ccccc2)CC1)C1(c2ccccc2)CCCC1`, the Ki in assay [3] was 0.00105 µM.

On to `O=C(CCCN1CCC(O)(c2ccc(Cl)cc2)CC1)c1ccc(F)cc1`, for which the inhibition in assay [10] was 25%.

As for `O=C(OCCN1CCN(c2ccccc2)CC1)C1(c2ccccc2)CCCC1`, the inhibition is 98% in [1], 43% in [2], 1% in assay [5] and 7% in assay [8]. For the same compound, the figures for the Ki in assay [3], in assay [24] and in assay [7] were 0.696 µM, 1.47 µM and > 0.5 µM, respectively.

`O=C(OCCCN1CCC(c2ccccc2)CC1)C1(c2ccccc2)CCCC1`: the inhibition constant Ki in [18] turned out to be 0.67 µM; in [3], 0.00117 µM; in assay [24] it was 0.17 µM; in assay [6], 10 µM; in assay [7], 1.2 µM.

For the compound `O=C(OCCN1CCN(c2ccccc2)CC1)C1(c2ccc(I)cc2)CCCC1`, the inhibition in assay [2] was determined as 25%; in assay [5], 7%. For the same compound, the Ki in assay [3] worked out at 0.293 µM; in [6] it was 0.65 µM; in [7], 0.215 µM.

What is called inhibition is how much of the control response was suppressed. Read a high inhibition as a strong effect. What is called Ki is a dissociation constant, usually derived from enzyme kinetics or from competition with a known ligand. A low value points to higher affinity.
